ChEMBL document CHEMBL4346689, “Novel benzenesulfonamide and 1,2-benzisothiazol-3(2H)-one-1,1-dioxide derivatives as potential selective COX-2 inhibitors” (Eur J Med Chem, 2019)

Key:
[1] = target: T1, Prostaglandin G/H synthase 1 (Ovis aries, UniProt P05979); test: Inhibition of ovine COX1 assessed as reduction in oxidized TMPD using arachidonic acid as substrate preincubated for 5 mins followed by substrate addition and measured after 2 mins by colorimetric assay
T1 sequence (P05979 whole entry): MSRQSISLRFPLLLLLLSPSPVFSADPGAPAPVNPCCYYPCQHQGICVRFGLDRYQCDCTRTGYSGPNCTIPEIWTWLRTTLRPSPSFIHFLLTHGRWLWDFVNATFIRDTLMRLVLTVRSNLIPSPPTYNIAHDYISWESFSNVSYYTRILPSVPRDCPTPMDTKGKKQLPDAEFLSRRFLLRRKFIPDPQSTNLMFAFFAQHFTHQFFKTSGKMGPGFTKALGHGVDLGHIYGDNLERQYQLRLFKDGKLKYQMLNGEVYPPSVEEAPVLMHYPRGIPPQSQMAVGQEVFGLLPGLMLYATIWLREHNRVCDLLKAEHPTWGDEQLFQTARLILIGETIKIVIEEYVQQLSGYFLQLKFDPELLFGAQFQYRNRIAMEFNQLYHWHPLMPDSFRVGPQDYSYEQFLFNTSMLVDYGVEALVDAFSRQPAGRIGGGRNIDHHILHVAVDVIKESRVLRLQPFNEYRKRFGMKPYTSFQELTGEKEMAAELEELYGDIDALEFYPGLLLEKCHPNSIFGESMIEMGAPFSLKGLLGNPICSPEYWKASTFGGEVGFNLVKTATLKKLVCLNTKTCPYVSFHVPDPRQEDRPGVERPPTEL

Rattus norvegicus [2] = test: Antiinflammatory activity against carrageenan-induced paw oedema in albino rat assessed as hind paw thickness at 18 mg/kg, ip pretreated for 1 hr followed by carrageenan challenge and measured immediately by caliper method (reference value: 0.24 +/- 0.24 millimeter); format: functional
Rattus norvegicus [3] = test: Antiinflammatory activity against carrageenan-induced paw oedema in albino rat assessed as hind paw thickness at 18 mg/kg, ip pretreated for 1 hr followed by carrageenan challenge and measured after 1 hr by caliper method (reference value: 0.73 +/- 0.03 millimeter); format: functional
Method in brief: (§1)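 Male albino rats, 150–200 g, six per group, housed at 27 °C on a 12/12 light-dark cycle. Given 18 mg/kg i.p.; control group left untreated. Right hind paw injected 1 h later with 0.1 mL 10% carrageenin. Paw thickness measured by skin caliper at 1, 2, 3 and 4 h after injection. Reported as mean ± S.D., n = 6; significance p < 0.05.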

Rattus norvegicus [4] = test: Antiinflammatory activity against carrageenan-induced paw oedema in albino rat assessed as hind paw thickness at 18 mg/kg, ip pretreated for 1 hr followed by carrageenan challenge and measured after 2 hrs by caliper method (reference value: 0.84 +/- 0.02 millimeter); format: functional; method in brief: as §1
Rattus norvegicus [5] = test: Antiinflammatory activity against carrageenan-induced paw oedema in albino rat assessed as hind paw thickness at 18 mg/kg, ip pretreated for 1 hr followed by carrageenan challenge and measured after 3 hrs by caliper method (reference value: 0.94 +/- 0.02 millimeter); format: functional; method in brief: as §1
Rattus norvegicus [6] = test: Antiinflammatory activity against carrageenan-induced paw oedema in albino rat assessed as hind paw thickness at 18 mg/kg, ip pretreated for 1 hr followed by carrageenan challenge and measured after 4 hrs by caliper method (reference value: 1.24 +/- 0.02 millimeter); format: functional; method in brief: as §1
Rattus norvegicus [7] = test: Antiinflammatory activity in albino rat assessed as inhibition of carrageenan-induced paw edema at 18 mg/kg, ip pretreated for 1 hr followed by carrageenan challenge and measured after 1 hr by caliper method relative to control; format: functional
Method in brief: (§2)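 Carrageenin paw edema in male albino rats (150–200 g, n = 6 per group), 18 mg/kg i.p. 1 h before 0.1 mL 10% carrageenin into the right hind paw. Caliper thickness at 1–4 h. Percent edema inhibition derived from thickness change relative to the untreated control group.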

Rattus norvegicus [8] = test: Antiinflammatory activity in albino rat assessed as inhibition of carrageenan-induced paw edema at 18 mg/kg, ip pretreated for 1 hr followed by carrageenan challenge and measured after 2 hrs by caliper method relative to control; format: functional; method in brief: as §2
Rattus norvegicus [9] = test: Antiinflammatory activity in albino rat assessed as inhibition of carrageenan-induced paw edema at 18 mg/kg, ip pretreated for 1 hr followed by carrageenan challenge and measured after 3 hrs by caliper method relative to control; format: functional; method in brief: as §2
Rattus norvegicus [10] = test: Antiinflammatory activity in albino rat assessed as inhibition of carrageenan-induced paw edema at 18 mg/kg, ip pretreated for 1 hr followed by carrageenan challenge and measured after 4 hrs by caliper method relative to control; format: functional; method in brief: as §2
[11] = Ulcerogenicity in albino rat assessed as average severity score at 18 mg/kg, po administrated once daily for 3 successive days and measured after 6 hrs from last dose (reference value: 0); format: toxicity, organism-based; details: in vivo
[12] = Ulcerogenicity in albino rat assessed as incidence of gastric ulceration at 18 mg/kg, po administrated once daily for 3 successive days and measured after 6 hrs from last dose relative to control; format: toxicity, organism-based; details: in vivo
[13] = Ulcerogenicity in albino rat assessed as ulcer index at 18 mg/kg, po administrated once daily for 3 successive days and measured after 6 hrs from last dose (reference value: 0); format: toxicity, organism-based; details: in vivo

Row | Structure (SMILES) | IC50 [1] | Activity (Rattus norvegicus [2]) | Activity (Rattus norvegicus [3]) | Activity (Rattus norvegicus [4]) | Activity (Rattus norvegicus [5]) | Activity (Rattus norvegicus [6]) | inhibition in vivo at 18 mg/kg (Rattus norvegicus [7]) | inhibition in vivo at 18 mg/kg (Rattus norvegicus [8]) | inhibition in vivo at 18 mg/kg (Rattus norvegicus [9]) | inhibition in vivo at 18 mg/kg (Rattus norvegicus [10]) | Activity [11] | Activity [12] | UI [13]
1 | Cc1cc(-c2ccccc2)n(C(=O)C(C(=O)n2nc(C)cc2-c2ccccc2)N2C(=O)c3ccccc3S2(=O)=O)n1 | 11.8 µM | 0.24 mm | 0.36 mm | 0.41 mm | 0.41 mm | 0.48 mm | 50.7% | 51.2% | 56.4% | 61.3% | 0.2 | 20% | 4
2 | O=S(=O)(NCc1ccccc1)c1ccccc1-c1nnc(S)n1/N=C/c1ccccc1 | 6.45 µM |  |  |  |  |  |  |  |  |  |  |  | 
3 | O=C(N/N=C/c1ccc(Cl)cc1)C(C(=O)N/N=C/c1ccc(Cl)cc1)N1C(=O)c2ccccc2S1(=O)=O | 7.65 µM |  |  |  |  |  |  |  |  |  |  |  | 
4 | Cc1cc(-c2ccccc2)n(C(=O)c2ccccc2S(=O)(=O)NC(C)C)n1 | 9.24 µM | 0.24 mm | 0.32 mm | 0.36 mm | 0.38 mm | 0.43 mm | 56.2% | 57.1% | 59.6% | 65.3% | 0.2 | 20% | 4
5 | CC(C)NS(=O)(=O)c1ccccc1C(=O)N1N=C(c2ccccc2)CC1=O | 12.2 µM | 0.24 mm | 0.42 mm | 0.5 mm | 0.52 mm | 0.54 mm | 42.5% | 43.5% | 44.7% | 56.5% | 0.2 | 20% | 4
6 | COc1ccc2c(c1)c(CC(=O)O)c(C)n2C(=O)c1ccc(Cl)cc1 [INDOMETHACIN] |  |  |  |  |  |  |  |  |  |  | 4.8 | 100% | 480
7 | Cc1ccc(-c2cc(C(F)(F)F)nn2-c2ccc(S(N)(=O)=O)cc2)cc1 [CELECOXIB] |  | 0.24 mm | 0.41 mm | 0.44 mm | 0.44 mm | 0.46 mm | 43.8% | 47.6% | 53.2% | 62.9% | 0 | 0% | 3
8 | CCSc1nnc(-c2ccccc2S(=O)(=O)NCc2ccccc2)o1 | 8.21 µM |  |  |  |  |  |  |  |  |  |  |  | 

Now from value to compound, other results behind:

Row | IC50 [1] | Structure (SMILES) | Activity (Rattus norvegicus [2]) | Activity (Rattus norvegicus [3]) | Activity (Rattus norvegicus [4]) | Activity (Rattus norvegicus [5]) | Activity (Rattus norvegicus [6]) | inhibition in vivo at 18 mg/kg (Rattus norvegicus [7]) | inhibition in vivo at 18 mg/kg (Rattus norvegicus [8]) | inhibition in vivo at 18 mg/kg (Rattus norvegicus [9]) | inhibition in vivo at 18 mg/kg (Rattus norvegicus [10]) | Activity [11] | Activity [12] | UI [13]
9 | 2.78 µM | O=C(N/N=C/c1ccc(F)cc1)C(C(=O)N/N=C/c1ccc(F)cc1)N1C(=O)c2ccccc2S1(=O)=O | 0.24 mm | 0.36 mm | 0.4 mm | 0.43 mm | 0.55 mm | 50.7% | 52.4% | 54.2% | 54.3% | 1.2 | 100% | 120
10 | 2.98 µM | Nn1c(S)nnc1-c1ccccc1S(=O)(=O)NCc1ccccc1 | 0.24 mm | 0.44 mm | 0.48 mm | 0.56 mm | 0.63 mm | 39.7% | 42.9% | 45.4% | 49.2% | 3.6 | 100% | 360
11 | 4.21 µM | O=S(=O)(NCc1ccccc1)c1ccccc1-c1nnc(S)n1/N=C/c1ccc(Br)cc1 |  |  |  |  |  |  |  |  |  |  |  | 
12 | 1.98 µM | O=C(N/N=C/c1ccccc1)C(C(=O)N/N=C/c1ccccc1)N1C(=O)c2ccccc2S1(=O)=O |  |  |  |  |  |  |  |  |  |  |  | 
13 | 5.71 µM | O=S(=O)(NCc1ccccc1)c1ccccc1-c1nnc(S)n1/N=C/c1ccc(Cl)cc1 |  |  |  |  |  |  |  |  |  |  |  | 
14 | 4.52 µM | O=S(=O)(NCc1ccccc1)c1ccccc1-c1nnc(S)o1 |  |  |  |  |  |  |  |  |  |  |  | 
15 | 3.25 µM | COc1ccc(/C=N/n2c(S)nnc2-c2ccccc2S(=O)(=O)NCc2ccccc2)cc1 |  |  |  |  |  |  |  |  |  |  |  | 
16 | 3.68 µM | O=S(=O)(NCc1ccccc1)c1ccccc1-c1nnc(SCc2ccccc2)o1 |  |  |  |  |  |  |  |  |  |  |  | 
